Assay results collected from several papers.
Each line is one published result; the experiments were not run side by side.
Target: Estrogen receptor (ESR1, Homo sapiens, UniProt P03372)
Residues used in one study (P03372 1-595): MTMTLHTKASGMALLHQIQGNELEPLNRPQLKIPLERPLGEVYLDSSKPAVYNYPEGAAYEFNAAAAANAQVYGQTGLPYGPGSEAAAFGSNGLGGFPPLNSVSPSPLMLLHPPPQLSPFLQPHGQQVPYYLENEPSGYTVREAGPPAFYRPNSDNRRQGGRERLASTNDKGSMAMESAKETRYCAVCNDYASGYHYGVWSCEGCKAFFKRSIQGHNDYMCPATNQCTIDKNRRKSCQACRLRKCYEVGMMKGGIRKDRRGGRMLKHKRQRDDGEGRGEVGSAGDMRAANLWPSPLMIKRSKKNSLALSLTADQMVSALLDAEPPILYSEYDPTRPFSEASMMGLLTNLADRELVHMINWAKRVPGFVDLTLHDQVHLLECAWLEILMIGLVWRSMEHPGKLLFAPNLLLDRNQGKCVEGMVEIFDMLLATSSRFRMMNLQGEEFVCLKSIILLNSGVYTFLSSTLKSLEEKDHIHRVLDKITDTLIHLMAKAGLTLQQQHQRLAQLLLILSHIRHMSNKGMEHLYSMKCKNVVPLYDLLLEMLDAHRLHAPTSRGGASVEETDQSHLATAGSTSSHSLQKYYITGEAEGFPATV

SMILES | read-out | mode | technique | tested at | endpoint | result
COCc1c(-c2cc3cc(C)cc(OC)c3s2)c2c(N)ncnn2c1CN1CCNC(=O)C1 | ligand displacement | – | radioligand | 10 µM | inhibition | 6%
COc1ccc(S(=O)(=O)N2CCCCC2)cc1C | ligand displacement | – | radioligand | 10 µM | inhibition | < 30%
C[C@H](C(=O)N[C@H]1COc2ccccc2[C@@H]1S(C)(=O)=O)c1ccc(F)cc1 | cell-free assay | – | – | 10 µM | inhibition | 7%
Clc1ccc(-c2cc(Cl)ccc2Cl)cc1 | reporter gene | agonist | luciferase | – | Emax | < 20%
O=C(Nc1cccnn1)N1CCN([C@@H]2CCOc3cc(C(F)(F)F)ccc32)CC1 | cell-free assay | – | – | 20 µM | inhibition | 0%
CC(C)N1CCC[C@H]1CNC(=O)c1cn(C2CCCC2)c(=O)c2c1c1ccccc1n2C | ligand displacement | – | radioligand | 10 µM | inhibition | 15%
c1ccc(C(NCCNC(c2ccccc2)c2ccccc2)c2ccccc2)cc1 | cell-free assay | – | – | 10 µM | inhibition | 63%
Clc1cccc(-c2cccc(Cl)c2)c1 | reporter gene | agonist | luciferase | – | Emax | < 20%
